Reference: ChEMBL document CHEMBL4689842, “EUbOPEN Chemogenomics Library wave 1” (2021)

Assays:
Assay type in all cases: toxicity, cell-based
[1] = system: Fibroblast; assay: Multiplex assay against human fibroblast
How it was run: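 Cells stained live at seeding with Hoechst33342, BioTracker Green Microtubule Cytoskeleton Dye, MitoTracker Red and Annexin V Alexa Fluor 680 were imaged on a CQ1 microscope at 37°C and 5% CO2 after compound addition. Their classification by CellPathfinder machine-learning gating ran from Hoechst high-intensity objects versus normal cells, to healthy, pyknosed or fragmented nuclei among normal cells, to mitotic or apoptotic among pyknosed cells. Tubulin, mitochondrial-mass and membrane-permeability phenotypes are per cents of healthy-nucleus cells.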

[2] = system: Fibroblast; assay: Incucyte cell viability with human fibroblast; settings: 10 µM, compound concentration 10 uM; also: filed as whole numbers so only -1 and 0 and 1 occur
[3] = system: U2OS; assay: Incucyte cell viability with U2OS; settings: human, 10 µM, compound concentration 10 uM; also: filed as whole numbers so only -1 and 0 and 1 occur
[4] = system: HEK-293T; assay: Incucyte cell viability with HEK293T; settings: human, 10 µM, compound concentration 10 uM; also: filed as whole numbers so only -1 and 0 and 1 occur
[5] = 12 h, 1 µM, compound concentration 1 uM, replicate 1
[6] = 12 h, 1 µM, compound concentration 1 uM, replicate 2
[7] = 12 h, 10 µM, compound concentration 10 uM, replicate 1
[8] = 12 h, 10 µM, compound concentration 10 uM, replicate 2
[9] = 24 h, 1 µM, compound concentration 1 uM, replicate 1
[10] = 24 h, 1 µM, compound concentration 1 uM, replicate 2
[11] = 24 h, 10 µM, compound concentration 10 uM, replicate 1
[12] = 24 h, 10 µM, compound concentration 10 uM, replicate 2
[13] = 48 h, 1 µM, compound concentration 1 uM, replicate 1
[14] = 48 h, 1 µM, compound concentration 1 uM, replicate 2
[15] = 48 h, 10 µM, compound concentration 10 uM, replicate 1
[16] = 48 h, 10 µM, compound concentration 10 uM, replicate 2
[17] = 0 h, replicate number 1, timepoint 0 hours
[18] = 18 h, replicate number 1, timepoint 18 hours
[19] = 24 h, replicate number 1, timepoint 24 hours
[20] = 12 h, replicate number 1, timepoint 12 hours

CN1C(=O)[C@@H](NC(=O)c2cc3ccccc3[nH]2)N=C(c2ccccc2)c2ccccc21 [DEVAZEPIDE]
Population Apoptotic (%) [1, 5]: 72% | Population Fragmented Nuclei (%) [1, 5]: 21% | Population Healthy Nuclei (%) [1, 5]: 36% | Population Hoechst High Intensity Objects (%) [1, 5]: 13% | Population Membrane Permeable-Phenotype (%) [1, 5]: 34% | Population Mitochondria Different-Phenotype (%) [1, 5]: 3% | Population Mitotic Cells (%) [1, 5]: 27% | Population Normal (%) [1, 5]: 87% | Population Pyknosed Nuclei (%) [1, 5]: 41% | Population Tubulin-Different-Phenotype (%) [1, 5]: 56% | Total Cell Count [1, 5]: 100 | Population Apoptotic (%) [1, 6]: 33% | Population Fragmented Nuclei (%) [1, 6]: 4% | Population Healthy Nuclei (%) [1, 6]: 85% | Population Hoechst High Intensity Objects (%) [1, 6]: 5% | Population Membrane Permeable-Phenotype (%) [1, 6]: 9% | Population Mitochondria Different-Phenotype (%) [1, 6]: 23% | Population Mitotic Cells (%) [1, 6]: 66% | Population Normal (%) [1, 6]: 94% | Population Pyknosed Nuclei (%) [1, 6]: 9% | Population Tubulin-Different-Phenotype (%) [1, 6]: 10% | Total Cell Count [1, 6]: 68 | Population Apoptotic (%) [1, 7]: 67% | Population Fragmented Nuclei (%) [1, 7]: 18% | Population Healthy Nuclei (%) [1, 7]: 48% | Population Hoechst High Intensity Objects (%) [1, 7]: 16% | Population Membrane Permeable-Phenotype (%) [1, 7]: 42% | Population Mitochondria Different-Phenotype (%) [1, 7]: 15% | Population Mitotic Cells (%) [1, 7]: 32% | Population Normal (%) [1, 7]: 83% | Population Pyknosed Nuclei (%) [1, 7]: 33% | Population Tubulin-Different-Phenotype (%) [1, 7]: 68% | Total Cell Count [1, 7]: 112 | Population Apoptotic (%) [1, 8]: 33% | Population Fragmented Nuclei (%) [1, 8]: 20% | Population Healthy Nuclei (%) [1, 8]: 75% | Population Hoechst High Intensity Objects (%) [1, 8]: 7% | Population Membrane Permeable-Phenotype (%) [1, 8]: 37% | Population Mitochondria Different-Phenotype (%) [1, 8]: 48% | Population Mitotic Cells (%) [1, 8]: 66% | Population Normal (%) [1, 8]: 92% | Population Pyknosed Nuclei (%) [1, 8]: 5% | Population Tubulin-Different-Phenotype (%) [1, 8]: 66% | Total Cell Count [1, 8]: 65 | Population Apoptotic (%) [1, 9]: 44% | Population Fragmented Nuclei (%) [1, 9]: 25% | Population Healthy Nuclei (%) [1, 9]: 46% | Population Hoechst High Intensity Objects (%) [1, 9]: 13% | Population Membrane Permeable-Phenotype (%) [1, 9]: 21% | Population Mitochondria Different-Phenotype (%) [1, 9]: 14% | Population Mitotic Cells (%) [1, 9]: 56% | Population Normal (%) [1, 9]: 86% | Population Pyknosed Nuclei (%) [1, 9]: 27% | Population Tubulin-Different-Phenotype (%) [1, 9]: 73% | Total Cell Count [1, 9]: 104 | Population Apoptotic (%) [1, 10]: 37% | Population Fragmented Nuclei (%) [1, 10]: 7% | Population Healthy Nuclei (%) [1, 10]: 82% | Population Hoechst High Intensity Objects (%) [1, 10]: 1% | Population Membrane Permeable-Phenotype (%) [1, 10]: 3% | Population Mitochondria Different-Phenotype (%) [1, 10]: 10% | Population Mitotic Cells (%) [1, 10]: 62% | Population Normal (%) [1, 10]: 98% | Population Pyknosed Nuclei (%) [1, 10]: 10% | Population Tubulin-Different-Phenotype (%) [1, 10]: 6% | Total Cell Count [1, 10]: 79 | Population Apoptotic (%) [1, 11]: 43% | Population Healthy Nuclei (%) [1, 11]: 54% | Population Hoechst High Intensity Objects (%) [1, 11]: 12% | Population Membrane Permeable-Phenotype (%) [1, 11]: 34% | Population Mitochondria Different-Phenotype (%) [1, 11]: 9% | Population Mitotic Cells (%) [1, 11]: 56% | Population Normal (%) [1, 11]: 87% | Population Pyknosed Nuclei (%) [1, 11]: 16% | Population Tubulin-Different-Phenotype (%) [1, 11]: 55% | Total Cell Count [1, 11]: 108 | Population Apoptotic (%) [1, 12]: 92% | Population Fragmented Nuclei (%) [1, 12]: 28% | Population Healthy Nuclei (%) [1, 12]: 49% | Population Hoechst High Intensity Objects (%) [1, 12]: 7% | Population Membrane Permeable-Phenotype (%) [1, 12]: 19% | Population Mitochondria Different-Phenotype (%) [1, 12]: 45% | Population Mitotic Cells (%) [1, 12]: 7% | Population Normal (%) [1, 12]: 92% | Population Pyknosed Nuclei (%) [1, 12]: 22% | Population Tubulin-Different-Phenotype (%) [1, 12]: 51% | Total Cell Count [1, 12]: 68 | Population Apoptotic (%) [1, 13]: 53% | Population Fragmented Nuclei (%) [1, 13]: 35% | Population Healthy Nuclei (%) [1, 13]: 46% | Population Hoechst High Intensity Objects (%) [1, 13]: 22% | Population Membrane Permeable-Phenotype (%) [1, 13]: 36% | Population Mitochondria Different-Phenotype (%) [1, 13]: 18% | Population Mitotic Cells (%) [1, 13]: 46% | Population Normal (%) [1, 13]: 77% | Population Pyknosed Nuclei (%) [1, 13]: 18% | Population Tubulin-Different-Phenotype (%) [1, 13]: 66% | Total Cell Count [1, 13]: 92 | Population Apoptotic (%) [1, 14]: 0% | Population Fragmented Nuclei (%) [1, 14]: 19% | Population Healthy Nuclei (%) [1, 14]: 79% | Population Hoechst High Intensity Objects (%) [1, 14]: 7% | Population Membrane Permeable-Phenotype (%) [1, 14]: 14% | Population Mitochondria Different-Phenotype (%) [1, 14]: 3% | Population Mitotic Cells (%) [1, 14]: 100% | Population Normal (%) [1, 14]: 92% | Population Pyknosed Nuclei (%) [1, 14]: 0% | Population Tubulin-Different-Phenotype (%) [1, 14]: 54% | Total Cell Count [1, 14]: 127 | Population Apoptotic (%) [1, 15]: 66% | Population Fragmented Nuclei (%) [1, 15]: 44% | Population Healthy Nuclei (%) [1, 15]: 42% | Population Hoechst High Intensity Objects (%) [1, 15]: 12% | Population Membrane Permeable-Phenotype (%) [1, 15]: 22% | Population Mitochondria Different-Phenotype (%) [1, 15]: 12% | Population Mitotic Cells (%) [1, 15]: 33% | Population Normal (%) [1, 15]: 87% | Population Pyknosed Nuclei (%) [1, 15]: 12% | Population Tubulin-Different-Phenotype (%) [1, 15]: 57% | Total Cell Count [1, 15]: 107 | Population Apoptotic (%) [1, 16]: 100% | Population Fragmented Nuclei (%) [1, 16]: 37% | Population Healthy Nuclei (%) [1, 16]: 61% | Population Hoechst High Intensity Objects (%) [1, 16]: 8% | Population Membrane Permeable-Phenotype (%) [1, 16]: 29% | Population Mitochondria Different-Phenotype (%) [1, 16]: 11% | Population Mitotic Cells (%) [1, 16]: 0% | Population Normal (%) [1, 16]: 91% | Population Pyknosed Nuclei (%) [1, 16]: 1% | Population Tubulin-Different-Phenotype (%) [1, 16]: 61% | Total Cell Count [1, 16]: 96 | Growth Rate [2, 17]: 0 | Growth Rate [2, 18]: 1 | Growth Rate [2, 19]: 1 | Growth Rate [3, 17]: 0 | Growth Rate ([3]; 6 h, replicate number 1, timepoint 6 hours): 1 | Growth Rate [3, 20]: 1 | Growth Rate [3, 18]: 1 | Growth Rate ([3]; 18 h, replicate number 2, timepoint 18 hours): 0 | Growth Rate [3, 19]: 1 | Growth Rate ([3]; 24 h, replicate number 2, timepoint 24 hours): 0 | Growth Rate [4, 17]: 0 | Growth Rate ([4]; 6 h, replicate number 2, timepoint 6 hours): 1 | Growth Rate [4, 20]: 1 | Growth Rate ([4]; 12 h, replicate number 2, timepoint 12 hours): 0 | Growth Rate [4, 18]: 0 | Growth Rate [4, 19]: 0
